UCH37 inh: blocks the human deubiquitinase UCH37; Q9Y5K5; purified proteasome/UCH37, Ub-AMC cleavage fluorescence; inhibition, % (concentration not given with the values); actives 0.33% (n = 330,000); AID 588478;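 active = mean inhibition over replicate wells above about 20%, limit read from the data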
Target sequence (Q9Y5K5 whole entry, looked up): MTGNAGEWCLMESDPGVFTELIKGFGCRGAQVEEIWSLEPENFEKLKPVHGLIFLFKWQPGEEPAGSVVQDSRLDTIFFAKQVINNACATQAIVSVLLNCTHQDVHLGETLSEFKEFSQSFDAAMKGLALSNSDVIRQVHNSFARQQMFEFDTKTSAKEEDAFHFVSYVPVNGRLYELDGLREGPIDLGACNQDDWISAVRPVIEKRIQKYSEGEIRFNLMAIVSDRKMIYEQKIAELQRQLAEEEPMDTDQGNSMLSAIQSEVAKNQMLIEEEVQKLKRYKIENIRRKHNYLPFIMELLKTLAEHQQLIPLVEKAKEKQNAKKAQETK
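Assay system: Proteasome-bound UCH37. Buffer or medium: pH 7.4 Tris-HCl (50 mM) with ovalbumin, ATP-MgCl2, DTT. Incubation: 30 min preincubation with enzyme, 25 min cleavage at room temperature. Measured by: fluorescence, ex 355 nm, em 460 nm. Read-out basis: percent inhibition. Control set: wells without proteasome as full block, compound-free enzyme plus substrate as uninhibited.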
B2AR ag: human beta-2 adrenergic receptor agonism by FAP; P07550; Am2.2-beta2AR cells, FAP receptor internalization, flow cytometry; response, % (no concentration beside the values); actives 0.43% (n = 340,000); AID 504454;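 active = response above a set limit, near 3 SD of response in nonfluorescent compounds, cut at about 42% in these data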
Cardio protect: myocardial damage modulation in H9c2 cells | H9c2 cardiomyocytes, H2O2 injury protection, ATPLite, 2 h | protection from H2O2 cell death, % at 20 µM | actives 0.63% (n = 360,000) | AID 588492;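 active = compounds giving at least 50% protection of heart cells from peroxide-induced death in the single-dose screen, raw or plate-pattern-corrected value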
PfG6PD inh: PfG6PD (Plasmodium falciparum) enzyme inhibition | PfGluPho enzyme, NADPH resazurin-diaphorase fluorescence | inhibition, % at 20 µM | actives 0.78% (n = 350,000);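 active = inhibition reaching at least a set limit at 20 µM in the primary screen, cut at about 59% in these data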
HKDC1 inhibitor: blocks human hexokinase HKDC1 activity | actives 0.16% (n = 340,000) | recombinant HKDC1, G6PDH/diaphorase resazurin coupled fluorescence | Q2TB90 | inhibition, % at 20 µM;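 active = inhibition above about 35% when tested at 20 µM, limit read from the data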
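Test system: HK5 enzyme. Quantity: 5 µg/mL HK5 final. Reagent: glucose and ATP substrates. Schedule: 90 min reaction incubation at room temperature, dark. Technique: resazurin-to-resorufin fluorescence via G6PDH and diaphorase coupling, 525/613 nm. Control set: DMSO wells with and without enzyme mix.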
aDG glyco up: alpha-DG glycosylation activation. Pro5-aDG cells, alpha-DG glycosylation AlphaScreen (IIH6); 0% Pro5, 100% B10-LARGE cell signal. activation, % at 10 µM. AID 624168. actives 0.22% (n = 360,000);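 active = activation of at least 8% versus controls, or a plate z-score of at least 8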;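 note: Pro5 are CHO cells carrying HIG-tagged alpha-DG that lacks glycosylation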
Numbers stand for hits. An excerpt weighted towards active compounds, which were near 2.1% of everything screened.

`Cc1cc(C)cc(CSCC(=O)NN=Cc2ccc(OCC(=O)NCc3ccco3)cc2)c1` gave UCH37 inh inactive.
`COc1ccc(N(CC(=O)NN=Cc2cc3ccc(OC)cc3nc2Cl)S(=O)(=O)c2ccccc2)cc1` gave UCH37 inh inactive.
CCCCCC(=O)N/N=C/c1ccc([N+](=O)[O-])o1 was read as B2AR ag inactive, Cardio protect inactive, PfG6PD inh inactive, HKDC1 inhibitor inactive and aDG glyco up inactive.
For CCS(=O)(=O)c1nn2c(N)c(/C=C3/C=CC(=O)C(OC)=C3)c(=O)nc2s1 the results were UCH37 inh 22, B2AR ag inactive, Cardio protect inactive, PfG6PD inh inactive, HKDC1 inhibitor inactive and aDG glyco up inactive.
Screening Oc1c(Cl)cc(Cl)cc1C=Nc1nccs1 returned UCH37 inh inactive.
For CN(C)c1ccc(C=NNS(=O)(=O)c2ccc(Br)cc2)cc1 the results were UCH37 inh inactive.
COc1ccc2nc(N=Cc3cccc(OC)c3O)sc2c1 was read as UCH37 inh inactive.
For CN(CCO)C(=O)c1ccc(-c2nn(C)c(=O)c3ccccc23)cc1 the results were UCH37 inh inactive, B2AR ag inactive, Cardio protect inactive, PfG6PD inh inactive, HKDC1 inhibitor inactive and aDG glyco up inactive.
`CCOc1ccccc1C(=O)N[C@H](C(=O)OCc1csc(CC(=O)Nc2ccc(C)cc2)n1)C(C)C` gave UCH37 inh inactive, B2AR ag inactive, Cardio protect inactive, PfG6PD inh inactive, HKDC1 inhibitor inactive and aDG glyco up inactive.
Screening COC(=O)c1ccc2c(c1)C(C)(C)C(/C=C/c1ccc(O)cc1)=[N+]2C returned UCH37 inh inactive, B2AR ag 48.9, Cardio protect inactive, PfG6PD inh inactive, HKDC1 inhibitor inactive and aDG glyco up inactive.
Nc1ccc(C#Cc2ccc3c(=O)c4ccccc4oc3c2)cc1 was read as UCH37 inh inactive, B2AR ag inactive, Cardio protect inactive, PfG6PD inh inactive, HKDC1 inhibitor inactive and aDG glyco up inactive.
For CCn1c(SCC(=O)Nc2ccccc2N2CCCCC2)nc2c1c(=O)n(C)c(=O)n2C the results were UCH37 inh inactive, B2AR ag inactive, Cardio protect 62, PfG6PD inh inactive, HKDC1 inhibitor inactive and aDG glyco up inactive.
For O=C(CSc1nc2ccccc2s1)N/N=C/c1cc([N+](=O)[O-])ccc1O the results were B2AR ag inactive, Cardio protect 53, PfG6PD inh inactive, HKDC1 inhibitor inactive and aDG glyco up inactive.
O=C(NN=Cc1cc2c(cc1Cl)OCO2)c1cc(-c2ccccc2)n[nH]1 was read as UCH37 inh inactive.
CN(C)CCCNC(=O)C[C@H]1C[C@H](C(=O)N2CCOCC2)[C@@]2(CCC3CCCC3)c3[nH]c4cc(-c5ccco5)ccc4c3CCN2C1=O was read as UCH37 inh inactive, B2AR ag 63, Cardio protect inactive, PfG6PD inh inactive, HKDC1 inhibitor inactive and aDG glyco up inactive.
CS(=O)c1nc(-c2ccc(Br)cc2)cc(-c2ccccc2)c1C#N (stereo not given) was read as UCH37 inh inactive, B2AR ag 99, Cardio protect inactive, PfG6PD inh inactive, HKDC1 inhibitor inactive and aDG glyco up inactive.
O=Cc1ccc(OCc2cccc(C(F)(F)F)c2)cc1O was read as UCH37 inh inactive, B2AR ag inactive, Cardio protect 68, PfG6PD inh inactive, HKDC1 inhibitor inactive and aDG glyco up inactive.
For N#Cc1ccc(-c2ccc(C3Nc4ccccc4C(=O)N3O)o2)cc1 (stereo not given) the results were UCH37 inh inactive, B2AR ag inactive, Cardio protect inactive, PfG6PD inh inactive, HKDC1 inhibitor inactive and aDG glyco up inactive.
`CC(=O)c1ccc(NC(=O)c2cccc(N3C(=O)c4ccccc4C3=O)c2)cc1` gave UCH37 inh inactive, B2AR ag 81.2, Cardio protect inactive, PfG6PD inh inactive, HKDC1 inhibitor inactive and aDG glyco up inactive.
For Cc1nn(-c2ccccc2)nc1C(=O)Nc1cccc(C(=O)NC2CC2)c1 the results were Cardio protect 61, PfG6PD inh inactive and aDG glyco up inactive.
`COc1cc(CNc2ccc3[nH]c(=O)[nH]c3c2)ccc1OCC(=O)NC(C)(C)C` gave UCH37 inh inactive, B2AR ag inactive, Cardio protect inactive, PfG6PD inh inactive, HKDC1 inhibitor inactive and aDG glyco up inactive.
COc1cccc(NC(=O)c2oc3ccc(S(=O)(=O)N4CCOCC4)cc3c2C)c1 was read as UCH37 inh inactive, B2AR ag inactive, Cardio protect 85, PfG6PD inh inactive, HKDC1 inhibitor inactive and aDG glyco up inactive.
`CCn1nc(C(=O)Nc2nc(-c3ccccn3)cs2)c2ccccc2c1=O` gave UCH37 inh inactive, B2AR ag inactive, Cardio protect 79, PfG6PD inh inactive, HKDC1 inhibitor inactive and aDG glyco up inactive.
CC(C)N1CCN(c2ccc(OC[C@H]3CO[C@](Cn4cncn4)(c4ccc(Cl)cc4Cl)O3)cc2)CC1 was read as UCH37 inh inactive, B2AR ag inactive, Cardio protect inactive, PfG6PD inh inactive, HKDC1 inhibitor inactive and aDG glyco up inactive.
Screening CCC(=NNc1ccc([N+](=O)[O-])cc1[N+](=O)[O-])c1ccc(O)cc1 returned UCH37 inh inactive.
O=C(CSc1nnnn1-c1ccc(F)cc1)c1ccc(O)c(O)c1 was read as UCH37 inh inactive, B2AR ag inactive, Cardio protect 54.0, PfG6PD inh inactive, HKDC1 inhibitor inactive and aDG glyco up inactive.
For COc1ccc(C2c3c(ccc4ccccc34)Oc3ncn4nc(CON=Cc5ccccc5)nc4c32)cc1 (stereo not given) the results were UCH37 inh inactive.
For CCN(C[C@H]1N[C@@](CC)(C(=O)OC)[C@H]2C(=O)N(Cc3ccccc3)C(=O)[C@@H]12)C(=O)c1ccc(C(C)(C)C)cc1 the results were UCH37 inh inactive, B2AR ag inactive, Cardio protect 63, PfG6PD inh inactive, HKDC1 inhibitor inactive and aDG glyco up inactive.
Screening CC1CCCC(C)N1C(=O)COC(=O)c1n[nH]c(=O)c2ccccc12 (stereo not given) returned UCH37 inh inactive, B2AR ag inactive, Cardio protect 54, PfG6PD inh inactive, HKDC1 inhibitor inactive and aDG glyco up inactive.
O=C(N/N=C/c1ccccn1)c1cc(-c2cccc3ccccc23)n[nH]1 was read as B2AR ag inactive, Cardio protect 56, PfG6PD inh inactive, HKDC1 inhibitor inactive and aDG glyco up inactive.
Screening N#CC(=C(O)CN1CCOCC1)c1nc2ccccc2s1 returned UCH37 inh inactive.
Screening Nc1c(C(=O)N/N=C/c2cccnc2)oc2nc(-c3ccco3)cc(-c3ccco3)c12 returned B2AR ag inactive, Cardio protect 76.6, PfG6PD inh inactive, HKDC1 inhibitor inactive and aDG glyco up inactive.
Screening COc1cc(/C=N/NC(=O)c2[nH]nc3c2CCc2ccccc2-3)ccc1O returned B2AR ag inactive, Cardio protect 54, PfG6PD inh inactive, HKDC1 inhibitor inactive and aDG glyco up inactive.
`O=C(CCSCCC(=O)NN=Cc1ccccc1O)NN=Cc1ccccc1O` gave UCH37 inh inactive, B2AR ag inactive, Cardio protect 58, PfG6PD inh inactive, HKDC1 inhibitor inactive and aDG glyco up inactive.
